In ChEMBL document CHEMBL3102785, “Characterization of the congeners in the lantibiotic NAI-107 complex” (2014):
Values after ≈ are worked out from the molar mass of the structure shown.

Columns and labels:
Assay type in all cases: functional
[1] = system: Streptococcus pneumoniae; assay: Antibacterial activity against Streptococcus pneumoniae ATCC 49619 after 24 hrs by broth microdilution method
[2] = system: Enterococcus faecium; assay: Antibacterial activity against Enterococcus faecium L568 expressing VanS gene after 24 hrs by broth microdilution method
Outline: (§1)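 CLSI broth microdilution MIC in Müller Hinton broth with 20 mg/L CaCl2 and 10 mg/L MgCl2. Compounds were dissolved in DMSO and diluted in medium just before testing. Inoculum was 5 × 10^5 cfu/mL, incubated 24 h at 37 °C. MIC was the lowest concentration giving complete suppression of visible growth. Strains came from ATCC or an in-house collection (L-prefix).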

[3] = system: Enterococcus faecalis; assay: Antibacterial activity against Enterococcus faecalis L560 expressing VanA gene after 24 hrs by broth microdilution method; outline: as §1
[4] = system: Enterococcus faecalis; assay: Antibacterial activity against Enterococcus faecalis L559 expressing VanS gene after 24 hrs by broth microdilution method; outline: as §1
[5] = system: Streptococcus pyogenes; assay: Antibacterial activity against Streptococcus pyogenes L49 after 24 hrs by broth microdilution method
[6] = system: Staphylococcus aureus; assay: Antibacterial activity against methicillin-resistant Staphylococcus aureus ND035208 after 24 hrs by broth microdilution method
Outline: (§2)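 Broth microdilution per CLSI in Müller Hinton broth with 20 mg/L CaCl2 and 10 mg/L MgCl2. Inoculum 5 × 10^5 cfu/mL, 24 h at 37 °C. Compounds dissolved in DMSO and diluted in medium just before testing. MIC taken as lowest concentration giving complete suppression of visible growth.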

[7] = system: Staphylococcus aureus; assay: Antibacterial activity against methicillin-sensitive Staphylococcus aureus L819/ATCC 19636 after 24 hrs by broth microdilution method; outline: as §1
[8] = system: Enterococcus faecium; assay: Antibacterial activity against Enterococcus faecium L569 expressing VanA gene after 24 hrs by broth microdilution method; outline: as §1
[9] = system: Staphylococcus aureus; assay: Antibacterial activity against Staphylococcus aureus GISA L3798 after 24 hrs by broth microdilution method; outline: as §2

| Compound | MIC [1] [µg/mL] | MIC [2] [µg/mL] | MIC [3] [µg/mL] | MIC [4] [µg/mL] | MIC [5] [µg/mL] | MIC [6] [µg/mL] | MIC [7] [µg/mL] | MIC [8] [µg/mL] | MIC [9] [µg/mL] | MIC ([1]; ATCC 49619, 24 h) [µg/mL] | MIC ([2]; L568, 24 h) [µg/mL] | MIC ([3]; L560, 24 h) [µg/mL] | MIC ([4]; L559, 24 h) [µg/mL] | MIC ([5]; L49, 24 h) [µg/mL] | MIC ([6]; ND035208, 24 h) [µg/mL] | MIC ([7]; L819/ATCC 19636, 24 h) [µg/mL] | MIC ([8]; L569, 24 h) [µg/mL] | MIC ([9]; GISA L3798, 24 h) [µg/mL] |
| --- | --- | --- | --- | --- | --- | --- | --- | --- | --- | --- | --- | --- | --- | --- | --- | --- | --- | --- |
| GENTAMICIN | 8 | 16 | 4 | 4 | 16 | > 128 | 1 | 16 | 0.02 | – | – | – | – | – | – | – | – | – |
| C=C1NC(=O)[C@H](Cc2c[nH]c3ccc(Cl)cc23)NC(=O)[C@@H](NC(=O)/C(=C/C)NC(=O)[C@@H](N)C(C)C)CSC[C@@H](C(=O)N[C@@H]2C(=O)N3CCC[C@H]3C(=O)NCC(=O)N[C@H](C(=O)N[C@H](C(=O)N[C@H]3CSC[C@@H]4NC(=O)[C@H](CC(=O)O)NC(=O)[C@H](CSC[C@@H]5NC(=O)[C@H](Cc6ccccc6)NC(=O)[C@H](CS/C=C\NC5=O)NC4=O)NC(=O)CNC(=O)CNC(=O)CNC(=O)[C@@H]4C(O)C(O)CN4C3=O)[C@@H](C)O)CSC2C)NC(=O)[C@H](CC(C)C)NC1=O (stereo not given in full) | – | – | – | – | – | – | – | – | – | 0.015 (≈ 0.00667 µM) | 4 (≈ 1.78 µM) | 1 (≈ 0.444 µM) | 2 (≈ 0.889 µM) | ≤ 0.001 | 1 (≈ 0.444 µM) | 0.25 (≈ 0.111 µM) | 4 (≈ 1.78 µM) | 1 (≈ 0.444 µM) |
| C=C1NC(=O)[C@H](Cc2c[nH]c3ccccc23)NC(=O)[C@@H](NC(=O)/C(=C/C)NC(=O)[C@@H](N)C(C)C)CSC[C@@H](C(=O)N[C@@H]2C(=O)N3CCC[C@H]3C(=O)NCC(=O)N[C@H](C(=O)N[C@H](C(=O)N[C@H]3CSC[C@@H]4NC(=O)[C@H](CC(=O)O)NC(=O)[C@H](CSC[C@@H]5NC(=O)[C@H](Cc6ccccc6)NC(=O)[C@H](CS/C=C\NC5=O)NC4=O)NC(=O)CNC(=O)CNC(=O)CNC(=O)[C@@H]4CCCN4C3=O)[C@@H](C)O)CSC2C)NC(=O)[C@H](CC(C)C)NC1=O (stereo not given in full) | – | – | – | – | – | – | – | – | – | ≤ 0.03 | 32 (≈ 14.7 µM) | 32 (≈ 14.7 µM) | 64 (≈ 29.3 µM) | ≤ 0.03 | 8 (≈ 3.66 µM) | 4 (≈ 1.83 µM) | 32 (≈ 14.7 µM) | 16 (≈ 7.33 µM) |
| C=C1NC(=O)[C@H](Cc2c[nH]c3ccc(Cl)cc23)NC(=O)[C@@H](NC(=O)/C(=C/C)NC(=O)[C@@H](N)C(C)C)CSC[C@@H](C(=O)N[C@@H]2C(=O)N3CCC[C@H]3C(=O)NCC(=O)N[C@H](C(=O)N[C@H](C(=O)N[C@H]3CSC[C@@H]4NC(=O)[C@H](CC(=O)O)NC(=O)[C@H](CSC[C@@H]5NC(=O)[C@H](Cc6ccccc6)NC(=O)[C@H](CS/C=C\NC5=O)NC4=O)NC(=O)CNC(=O)CNC(=O)CNC(=O)[C@@H]4CC(O)CN4C3=O)[C@@H](C)O)CSC2C)NC(=O)[C@H](CC(C)C)NC1=O (stereo not given in full) | – | – | – | – | – | – | – | – | – | 0.03 (≈ 0.0134 µM) | 4 (≈ 1.79 µM) | 2 (≈ 0.895 µM) | 2 (≈ 0.895 µM) | ≤ 0.001 | 1 (≈ 0.448 µM) | 0.25 (≈ 0.112 µM) | 4 (≈ 1.79 µM) | 2 (≈ 0.895 µM) |
| C=C1NC(=O)[C@H](Cc2c[nH]c3ccc(Cl)cc23)NC(=O)[C@@H](NC(=O)/C(=C/C)NC(=O)[C@@H](N)C(C)C)CSC[C@@H](C(=O)N[C@@H]2C(=O)N3CCC[C@H]3C(=O)NCC(=O)N[C@H](C(=O)N[C@H](C(=O)N[C@H]3CSC[C@@H]4NC(=O)[C@H](CC(=O)O)NC(=O)[C@H](CSC[C@@H]5NC(=O)[C@H](Cc6ccccc6)NC(=O)[C@H](CS/C=C\NC5=O)NC4=O)NC(=O)CNC(=O)CNC(=O)CNC(=O)[C@@H]4CCCN4C3=O)[C@@H](C)O)CSC2C)NC(=O)[C@H](CC(C)C)NC1=O (stereo not given in full) | – | – | – | – | – | – | – | – | – | 0.03 (≈ 0.0135 µM) | 8 (≈ 3.61 µM) | 4 (≈ 1.8 µM) | 8 (≈ 3.61 µM) | ≤ 0.001 | 4 (≈ 1.8 µM) | 0.5 (≈ 0.225 µM) | 8 (≈ 3.61 µM) | 4 (≈ 1.8 µM) |
